Data published in article PMC8458982 (The Journal of Biological Chemistry, 2021).
Where a chain is given by its changes, count along the chain named. “And” between values parts separate entries of the source, which are not always exact repeats. Identical values can stand only once.

Legend:
mouse TRPC6 (mTRPC6-WT) = target: T1, mouse TRPC6 (mTRPC6-WT) (Mus musculus, UniProt Q61143); assay: whole-cell patch-clamp, mTRPC6-WT expressed in HEK293 cells; format: cell-based
T1 sequence (Q61143 1-930): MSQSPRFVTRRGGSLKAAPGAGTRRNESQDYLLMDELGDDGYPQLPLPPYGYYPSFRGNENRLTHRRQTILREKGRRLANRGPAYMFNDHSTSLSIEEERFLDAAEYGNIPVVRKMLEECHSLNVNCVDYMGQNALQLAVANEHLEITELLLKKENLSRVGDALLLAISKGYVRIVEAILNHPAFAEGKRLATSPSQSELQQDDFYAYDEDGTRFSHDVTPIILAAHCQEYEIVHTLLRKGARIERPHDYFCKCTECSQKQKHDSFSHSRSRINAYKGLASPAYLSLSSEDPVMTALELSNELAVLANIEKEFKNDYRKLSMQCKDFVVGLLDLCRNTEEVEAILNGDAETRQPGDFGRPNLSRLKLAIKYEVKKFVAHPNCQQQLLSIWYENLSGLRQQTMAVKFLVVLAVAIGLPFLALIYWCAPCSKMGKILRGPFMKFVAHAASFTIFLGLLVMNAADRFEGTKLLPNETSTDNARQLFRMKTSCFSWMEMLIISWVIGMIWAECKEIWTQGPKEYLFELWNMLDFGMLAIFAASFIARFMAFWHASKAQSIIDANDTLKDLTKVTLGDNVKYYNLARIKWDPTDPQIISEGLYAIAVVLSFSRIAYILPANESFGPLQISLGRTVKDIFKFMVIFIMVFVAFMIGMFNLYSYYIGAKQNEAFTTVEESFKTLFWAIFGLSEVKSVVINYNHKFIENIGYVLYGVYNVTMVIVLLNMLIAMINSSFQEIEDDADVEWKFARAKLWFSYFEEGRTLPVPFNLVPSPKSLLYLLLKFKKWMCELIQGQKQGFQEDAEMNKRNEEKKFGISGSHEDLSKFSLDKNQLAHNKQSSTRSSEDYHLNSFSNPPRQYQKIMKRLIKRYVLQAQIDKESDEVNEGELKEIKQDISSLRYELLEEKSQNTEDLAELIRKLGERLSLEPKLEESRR
In short: (§1)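 Transiently transfected HEK293 cells expressing mouse or human TRPC6 WT, or sequence-verified mouse point mutants, recorded 24–48 h post-transfection. Conventional whole-cell clamp at −60 mV and 23 °C, gap-free; test compound applied by Y-tube. Pipette: CsCl/HEPES/BAPTA, 400 nM free Ca2+, pH 7.2. Bath: NaCl-based, 2 mM CaCl2, pH 7.4. EC50 from Hill fit of concentration–current data. Mutant screen used current ratios (10/5 μM or 3/1 μM). At least 3 transfection batches.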

human TRPC6 (hTRPC6-WT) = human TRPC6 (hTRPC6-WT) (Homo sapiens, UniProt Q9Y210); assay: whole-cell patch-clamp, hTRPC6-WT expressed in HEK293 cells; format: cell-based
In short: as §1

mTRPC6 mutant ^mE671C = target: T2, mTRPC6 mutant ^mE671C (Mus musculus, UniProt Q61143, E671C); assay: whole-cell patch-clamp, mTRPC6 mutant E671C; format: cell-based
T2 sequence (Q61143 1-930 E671C): T1 sequence (Q61143 1-930) with E671C
In short: as §1

mTRPC6 mutant ^mT487L = assay: whole-cell patch-clamp, mTRPC6 mutant T487L; format: cell-based, mouse; conditions: ^mT487L (S1 pocket)
In short: as §1

mTRPC6 mutant ^mY657W = assay: whole-cell patch-clamp, mTRPC6 mutant Y657W; format: cell-based, mouse; conditions: ^mY657W (S1 pocket)
In short: as §1

mTRPC6 mutant ^mK688R = assay: whole-cell patch-clamp, mTRPC6 mutant K688R; format: cell-based, mouse; conditions: ^mK688R (S3 pocket)
In short: as §1

mTRPC6 mutant ^mF678W = mTRPC6 mutant ^mF678W (Mus musculus, UniProt Q61143, F678W); assay: whole-cell patch-clamp, mTRPC6 mutant F678W; format: cell-based; conditions: saturated agonist
In short: as §1

mTRPC6^N701Q = mTRPC6^N701Q (Mus musculus, UniProt Q61143, N701Q); assay: single-channel outside-out recording, mTRPC6 N701Q; format: cell-based; conditions: 100 μM agonist, −60 mV
In short: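 Excised outside-out or inside-out patches (macro-patch or single-channel) from transfected HEK293 cells, 24–48 h post-transfection, 23 °C. Polished borosilicate pipettes of 8–12 MΩ; holding potential −60 mV. Same solutions as whole-cell recordings (CsCl-based internal, 400 nM free Ca2+, pH 7.2; NaCl-based external, pH 7.4). Sampled at 50 kHz, 2 kHz filter, low-pass 300 Hz; unitary current and conductance measured.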

Chain of mTRPC6^N701Q (Q61143 whole entry N701Q): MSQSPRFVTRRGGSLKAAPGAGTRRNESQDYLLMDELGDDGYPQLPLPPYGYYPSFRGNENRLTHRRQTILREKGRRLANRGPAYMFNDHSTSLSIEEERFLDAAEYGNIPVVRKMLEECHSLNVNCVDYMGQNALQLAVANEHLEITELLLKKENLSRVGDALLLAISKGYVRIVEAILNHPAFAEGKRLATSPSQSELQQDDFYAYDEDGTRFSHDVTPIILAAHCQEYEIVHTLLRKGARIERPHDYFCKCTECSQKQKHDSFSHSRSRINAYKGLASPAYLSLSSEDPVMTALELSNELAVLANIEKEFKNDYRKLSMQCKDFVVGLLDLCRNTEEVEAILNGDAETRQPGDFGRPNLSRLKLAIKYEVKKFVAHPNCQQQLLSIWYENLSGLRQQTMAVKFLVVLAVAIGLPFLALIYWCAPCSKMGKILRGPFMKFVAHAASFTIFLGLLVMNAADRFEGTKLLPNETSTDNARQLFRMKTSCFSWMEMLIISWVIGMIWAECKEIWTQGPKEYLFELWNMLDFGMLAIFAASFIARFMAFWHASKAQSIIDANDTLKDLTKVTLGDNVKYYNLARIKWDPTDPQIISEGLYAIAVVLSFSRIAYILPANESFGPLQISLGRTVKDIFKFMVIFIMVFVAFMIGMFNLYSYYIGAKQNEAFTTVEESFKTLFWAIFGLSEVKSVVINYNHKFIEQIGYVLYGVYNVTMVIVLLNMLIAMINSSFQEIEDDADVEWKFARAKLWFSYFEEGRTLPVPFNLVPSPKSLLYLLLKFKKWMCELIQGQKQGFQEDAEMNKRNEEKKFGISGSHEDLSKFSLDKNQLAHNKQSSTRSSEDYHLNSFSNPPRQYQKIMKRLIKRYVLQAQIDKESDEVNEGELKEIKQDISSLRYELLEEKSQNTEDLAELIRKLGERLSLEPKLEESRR
Chain of human TRPC6 (hTRPC6-WT) (Q9Y210 whole entry): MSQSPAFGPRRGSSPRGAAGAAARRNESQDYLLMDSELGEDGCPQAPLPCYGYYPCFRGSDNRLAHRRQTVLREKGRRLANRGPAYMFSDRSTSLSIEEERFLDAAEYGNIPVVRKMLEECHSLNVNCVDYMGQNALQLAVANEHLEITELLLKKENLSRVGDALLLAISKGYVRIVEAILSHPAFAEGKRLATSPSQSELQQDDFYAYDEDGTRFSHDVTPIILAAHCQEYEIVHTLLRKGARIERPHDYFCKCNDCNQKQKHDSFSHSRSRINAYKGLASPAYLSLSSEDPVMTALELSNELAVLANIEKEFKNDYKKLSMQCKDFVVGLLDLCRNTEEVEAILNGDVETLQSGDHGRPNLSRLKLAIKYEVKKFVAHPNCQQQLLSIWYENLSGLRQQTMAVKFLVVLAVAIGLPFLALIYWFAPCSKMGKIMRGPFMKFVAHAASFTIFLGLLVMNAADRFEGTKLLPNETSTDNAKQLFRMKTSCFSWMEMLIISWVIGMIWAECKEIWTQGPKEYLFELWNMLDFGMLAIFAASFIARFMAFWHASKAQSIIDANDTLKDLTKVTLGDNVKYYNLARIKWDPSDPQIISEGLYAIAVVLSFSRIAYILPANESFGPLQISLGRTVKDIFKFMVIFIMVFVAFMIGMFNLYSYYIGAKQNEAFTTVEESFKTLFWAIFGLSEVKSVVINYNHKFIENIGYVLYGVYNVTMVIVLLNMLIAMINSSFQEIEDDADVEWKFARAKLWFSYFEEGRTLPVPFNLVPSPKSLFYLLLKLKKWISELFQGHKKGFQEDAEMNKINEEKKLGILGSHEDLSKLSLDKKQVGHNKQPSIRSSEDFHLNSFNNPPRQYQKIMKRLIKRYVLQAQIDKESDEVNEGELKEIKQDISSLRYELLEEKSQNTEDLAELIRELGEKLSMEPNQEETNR
Chain of mTRPC6 mutant ^mF678W (Q61143 whole entry F678W): as the sequence (Q61143 whole entry N701Q) above, with F678W, Q701N counted along it

Structure (SMILES): CCOC(=O)N1CCC(c2cc(O)n3nc(C)c(-c4ccc(F)cc4)c3n2)CC1 [M085, Ethyl 4-(3-(4-fluorophenyl)-7-hydroxy-2-methylpyrazolo[1,5-a]pyrimidin-5-yl)piperidine-1-carboxylate]
- EC50 (mouse TRPC6 (mTRPC6-WT); EC50 of channel activation, mTRPC6-WT, whole-cell, −60 mV, Hill fit): ~5 µM and 3.8 µM
- ratio of M085 activation current I10 μM/I5 μM (mouse TRPC6 (mTRPC6-WT); mTRPC6-WT): 1.65 ± 0.21
- Imax (maximal current density) (mouse TRPC6 (mTRPC6-WT); mTRPC6-WT, 30 μM M085 (saturated)): 75.11 ± 14.20 pA/pF
- effect of DTNB on agonist-mediated activation (mouse TRPC6 (mTRPC6-WT); mTRPC6-WT, DTNB covalent modification): no effect
- saturation concentration (mouse TRPC6 (mTRPC6-WT); mTRPC6 activation): approximately 10 μM
- EC50 (human TRPC6 (hTRPC6-WT)): 2.94 ± 0.7 µM
- EC50 (mTRPC6 mutant ^mE671C): 23.3 ± 6.86 µM
- ratio of M085 activation current I10 μM/I5 μM (mTRPC6 mutant ^mE671C; ^mE671C (S2 pocket)): 4.16 ± 0.87
- Imax (maximal current density) (mTRPC6 mutant ^mE671C; ^mE671C, 100 μM agonist): 24.09 ± 4.53 pA/pF
- agonist-mediated activation after DTNB treatment (mTRPC6 mutant ^mE671C; mTRPC6^E671C, DTNB 2 mM): completely inhibited
- agonist current after DTT removal of TNB moiety (mTRPC6 mutant ^mE671C; mTRPC6^E671C, after DTNB then DTT 10 mM): partially “recovered”
- ratio of M085 activation current I10 μM/I5 μM (mTRPC6 mutant ^mT487L): 1.26 ± 0.22
- ratio of M085 activation current I10 μM/I5 μM (mTRPC6 mutant ^mY657W): 1.68 ± 0.24
- ratio of M085 activation current I10 μM/I5 μM (mTRPC6 mutant ^mK688R): 1.80 ± 0.22
- agonist-induced current (channel function) (mTRPC6 mutant ^mF678W): complete loss of function
- unit current (mTRPC6^N701Q): about 1.1 pA
